From ChEMBL document CHEMBL4321860, “Disrupting the Conserved Salt Bridge in the Trimerization of Influenza A Nucleoprotein” (J Med Chem, 2020) come the findings set out here.

Series [1] can be described thus: Inhibition of nucleoprotein trimerization in recombinant Influenza A virus A/WSN/1933 (H1N1) infected in MDCK cells assessed as reduction in reduction in E339(carboxyl group)-R416(guanidino group) interaction by measuring virus-induced cytopathic effect after 48 hrs by CellTiter 96 AQueous non-radioactive cell proliferation assay. The format is cell-based. The essentials:
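CPE protection assay. Virus at 100 TCID₅₀ is mixed 1:1 with compound at varied concentrations and added to MDCK cells (1 × 10⁵ cells/mL). After 48 h at 37 °C/5% CO₂, CPE is read with CellTiter 96 AQueous reagent. EC₅₀, the concentration giving 50% protection from CPE, is obtained by fitting percent CPE against concentration.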
For orientation: Cytopathic effects are the visible damage that an infection or toxin causes in cultured cells.

A short description of series [2]: Cytotoxicity against dog MDCK cells after 48 hrs by CellTiter 96 AQueous non-radioactive cell proliferation assay. The format is cell-based, Canis lupus familiaris. The procedure, abridged:
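MDCK cells, grown in DMEM with 10% FBS and penicillin−streptomycin at 37 °C/5% CO₂, seeded at 1 × 10⁵ cells/mL and exposed to varied compound concentrations without virus. Incubated 48 h at 37 °C under 5% CO₂, then read with CellTiter 96 AQueous (MTS) reagent. CC₅₀ is the 50% cytotoxic concentration from the curve fit.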

Series [3] concerns Influenza A virus. Nature of the series: Antiviral activity against Influenza A virus A/WSN/1933 (H1N1) infected in BALB/c mouse assessed as increase in animal body weight at 20 mg/kg/day, ip administered for 5 days and measured after 10 days post infection. The format is functional, organism-based. The essentials:
(§1)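 Female BALB/c mice (18−20 g), quarantined 48−72 h, anesthetized i.p. (zoletil or ketamine/xylazine). Drug in PBS with 40% PEG 400 given i.p. twice daily for 5 days. Intranasal virus challenge (25 μL, 2X mouse LD₅₀) 4 h after first dose. Vehicle-only controls on the same schedule; 10 mice/group. Survival and body weight recorded daily for 14 days.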

Series [4] has as its system Influenza A virus. Nature of the series: Antiviral activity against Influenza A virus A/WSN/1933 (H1N1) infected in BALB/c mouse assessed as animal survival rate at 20 mg/kg/day, ip administered for 5 days and measured after 14 days relative to control. Type of series: functional. The essentials: as §1
The nature of series [5]: Aqueous solubility of compound. The format is physicochemical. To be noted: buffer.

Activity calls are given as the source filed them. No cut-off for these calls is given here. Bounds are passed on as bounds.

For `CC(C)OCCCNC(=O)c1csc(Nc2ccc(Cl)cc2)n1`, the EC50 (in general, the concentration that produces a half-maximal response) in series [1] was found to be 1.2 µM. The cytotoxic concentration (CC50) (usually the concentration that lowers cell viability or growth by half) at 48 h in series [2] is over 100 µM.

Turning to `CCOCCCNC(=O)c1csc(Nc2ccc(Cl)c(F)c2)n1`, the EC50 in series [1] came out at 0.6 µM. Besides, the CC50 at 48 h in series [2] is over 100 µM.

For `CC(C)OCCCNC(=O)c1csc(Nc2cc(F)c(Cl)c(F)c2)n1` [listing 1 of 2 here], the outcome in the series on Influenza A virus [3] was Active.

As for `O=C(NCCCN1CCOCC1)c1csc(Nc2ccc(Cl)c(F)c2)n1`, in series [1], the EC50 came out at 3.2 µM. For the same compound, the CC50 at 48 h in series [2] worked out at 45 µM.

For the compound `CC(C)OCCCNC(=O)c1csc(Nc2cc(F)c(Cl)c(F)c2)n1.O=S(=O)(O)O.O=S(=O)(O)O`, the Activity with Influenza A virus [4] is on record as 30%.

With `CCOCCCNC(=O)c1csc(Nc2ccc(Cl)c(C)c2)n1`, the EC50 in series [1] is 1 µM. Also, the CC50 at 48 h in series [2] was found to be 52 µM.

Take `O=C(NCCCN1CCOCC1)c1csc(Nc2cc(Cl)c(Cl)c(Cl)c2)n1`: the EC50 in series [1] turned out to be 1.5 µM. Further, the CC50 at 48 h in series [2] amounted to 41 µM.

For the compound `CCOCCCNC(=O)c1csc(Nc2ccc(Cl)c(Cl)c2)n1`, in series [1], the EC50 stood at 0.2 µM. Besides, the CC50 at 48 h in series [2] was over 100 µM.

In the case of `CC(C)OCCCNC(=O)c1csc(Nc2cc(F)c(Cl)c(F)c2)n1` [listing 2 of 2 here], the EC50 in series [1] was 0.11 µM. Besides, the CC50 at 48 h in series [2] was over 100 µM. Also, in series [5], the solubility entry is listed as “Insoluble”.

As to `CCOCCCNC(=O)c1csc(Nc2ccc(Cl)cc2)n1`, the 50% effective concentration (EC50) in series [1] was determined as 1.3 µM. Moreover, the CC50 at 48 h in series [2] was over 100 µM.

Regarding `CCOCCCNC(=O)c1csc(Nc2cc(C)c(Cl)c(C)c2)n1`, in series [1], the EC50 is 2.3 µM. Also, the CC50 at 48 h in series [2] is over 100 µM.

In the case of `CC(C)OCCCNC(=O)c1csc(Nc2ccc(Cl)c(Cl)c2)n1`, the half-maximal effective concentration (EC50) in series [1] is 0.7 µM. In addition, the CC50 at 48 h in series [2] is 100 µM.

Take `Cc1cc(Nc2nc(C(=O)NCCCOC(C)C)cs2)ccc1Cl`: the EC50 in series [1] turned out to be 1.2 µM. The cytotoxic concentration (CC50) at 48 h in series [2] is over 100 µM.

Regarding `Cc1cc(Nc2nc(C(=O)NCCCN3CCOCC3)cs2)ccc1Cl`, in series [1], the EC50 was 3.7 µM. Moreover, the CC50 at 48 h in series [2] stood at 47 µM.

For `O=C(NCCCN1CCOCC1)c1csc(Nc2ccc(Cl)cc2)n1`, in series [1], the half-maximal effective concentration (EC50) is 3.1 µM. Besides, the CC50 at 48 h in series [2] was over 100 µM.

In the case of `CCOCCCNC(=O)c1csc(Nc2cc(F)c(Cl)c(F)c2)n1` [listing 1 of 2 here], the EC50 in series [1] was found to be 0.12 µM. Also, the CC50 at 48 h in series [2] is over 100 µM. Moreover, the solubility entry in series [5] was “Insoluble”.

For the compound `Cc1cc(Nc2nc(C(=O)NCCCOC(C)C)cs2)cc(C)c1Cl`, in series [1], the EC50 turned out to be 1.3 µM. In series [2], the CC50 at 48 h was over 100 µM.

With `CC(C)OCCCNC(=O)c1csc(Nc2cc(Cl)c(Cl)c(Cl)c2)n1`, the half-maximal effective concentration (EC50) in series [1] came out at 0.6 µM. For the same compound, the CC50 at 48 h in series [2] is over 100 µM.

With `CC(C)OCCCNC(=O)c1csc(Nc2ccc(Cl)c(F)c2)n1`, in series [1], the EC50 amounted to 0.5 µM. In addition, the CC50 at 48 h in series [2] is over 100 µM.

As to `Cc1cc(Nc2nc(C(=O)NCCCN3CCOCC3)cs2)cc(C)c1Cl`, the 50% effective concentration (EC50) in series [1] is 3.1 µM. Besides, in series [2], the CC50 at 48 h worked out at 45.7 µM.

Consider `O=C(NCCCN1CCOCC1)c1csc(Nc2cc(F)c(Cl)c(F)c2)n1`, for which, in series [1], the EC50 was 0.8 µM. For the same compound, the CC50 at 48 h in series [2] worked out at 52 µM.

For the compound `CCOCCCNC(=O)c1csc(Nc2cc(Cl)c(Cl)c(Cl)c2)n1`, the EC50 in series [1] is 0.4 µM. Further, the cytotoxic concentration (CC50) at 48 h in series [2] was over 100 µM.

Consider `CCOCCCNC(=O)c1csc(Nc2cc(F)c(Cl)c(F)c2)n1` [listing 2 of 2 here], for which the result in the series on Influenza A virus [3] was Active.

In the case of `O=C(NCCCN1CCOCC1)c1csc(Nc2ccc(Cl)c(Cl)c2)n1`, in series [1], the EC50 turned out to be 2.7 µM. In addition, the CC50 at 48 h in series [2] worked out at 35.6 µM.

Take `CCOCCCNC(=O)c1csc(Nc2cc(F)c(Cl)c(F)c2)n1.CS(=O)(=O)O.CS(=O)(=O)O`: the Activity in the series on Influenza A virus [4] is 70%.
